In brackets after ≈: the same amount, converted by molar mass. Activity calls are given as the source filed them. The calls are words filed in the database; no cut-off is given here.
Key:
[1] = system: Mycobacterium tuberculosis; assay: Antimycobacterial activity against Mycobacterium tuberculosis H37Rv ATCC 27294 after 14 days by microscopy; format: functional; settings: H37Rv ATCC 27294, 336 h
Method in brief: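 2-fold serial dilutions of compounds (from DMSO stocks), 50 to 0.195 µM final, in 7H9 broth with 0.05% Tween 80, 0.2% glycerol and ADS. Inoculum is a culture grown to A600 0.2 and diluted 1:1000. Incubated at 37 C for 14 days. MIC99 (99% growth inhibition) read macroscopically with an inverted plate reader. Done in triplicate.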

[2] = system: THP-1; assay: Cytotoxicity against human THP1 cells; format: cell-based
[3] = system: Mycobacterium tuberculosis; assay: Antimycobacterial activity against Mycobacterium tuberculosis H37Rv ATCC 27294 infected in Balb/c mouse assessed as reduction in bacterial load in lung at 100 mg/kg, po qd administered five days in a week starting 2 weeks post challenge measured after 6 weeks relative to DMSO-treated control; format: functional
Method in brief: (§1)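 Balb/c mice of either sex (25-30 g) infected by aerosol in an inhalation chamber, about 1000 bacilli/lung. Oral gavage once daily, 5 days/week, starting 2 weeks post-infection. DMSO and untreated groups as controls. N = 5/group, killed at 3, 6 and 10 weeks of therapy. Lung or spleen homogenates in saline plated in duplicate on 7H11 agar, 37 C for 3–4 weeks. Read-out is log10 CFU/organ.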

[4] = system: Mycobacterium tuberculosis; assay: Ratio of isoniazid MIC99 to compound MIC99 for Mycobacterium tuberculosis H37Rv ATCC 27294 after 14 days by microscopy; format: functional
[5] = system: Mycobacterium tuberculosis; assay: Antimycobacterial activity against Mycobacterium tuberculosis H37Rv ATCC 27294 infected in Balb/c mouse assessed as reduction in bacterial load in lung at 100 mg/kg, po qd administered five days in a week starting 2 weeks post challenge measured after 10 weeks relative to DMSO-treated control; format: functional; method in brief: as §1
[6] = system: Mycobacterium tuberculosis; assay: Antimycobacterial activity against Mycobacterium tuberculosis H37Rv ATCC 27294 infected in Balb/c mouse assessed as reduction in bacterial load in lung at 100 mg/kg, po qd administered five days in a week starting 2 weeks post challenge measured after 3 weeks relative to DMSO-treated control; format: functional; method in brief: as §1
[7] = system: Mycobacterium tuberculosis; assay: Antimycobacterial activity against Mycobacterium tuberculosis H37Rv ATCC 27294 infected in Balb/c mouse assessed as reduction in bacterial load in spleen at 100 mg/kg, po qd administered five days in a week starting 2 weeks post challenge measured after 6 weeks relative to DMSO-treated control; format: functional; method in brief: as §1
[8] = system: Mycobacterium tuberculosis; assay: Antimycobacterial activity against Mycobacterium tuberculosis H37Rv ATCC 27294 infected in Balb/c mouse assessed as reduction in bacterial load in spleen at 25 mg/kg, po qd administered five days in a week starting 2 weeks post challenge measured after 3 to 6 weeks relative to untreated control; format: functional, organism-based; set-up: dose 25 mg/kg; method in brief: as §1
[9] = system: Mycobacterium tuberculosis; assay: Antimycobacterial activity against Mycobacterium tuberculosis H37Rv ATCC 27294 infected in Balb/c mouse assessed as reduction in bacterial load in lung at 25 mg/kg, po qd administered five days in a week starting 2 weeks post challenge measured after 3 to 10 weeks relative to untreated control; format: functional, organism-based; set-up: dose 25 mg/kg; method in brief: as §1
[10] = system: Mycobacterium tuberculosis; assay: Antimycobacterial activity against Mycobacterium tuberculosis H37Rv ATCC 27294 infected in Balb/c mouse assessed as reduction in bacterial load in spleen at 50 mg/kg, po qd administered five days in a week starting 2 weeks post challenge measured after 10 weeks relative to DMSO-treated control; format: functional; method in brief: as §1
[11] = system: Mycobacterium tuberculosis; assay: Antimycobacterial activity against Mycobacterium tuberculosis H37Rv ATCC 27294 infected in Balb/c mouse assessed as reduction in bacterial load in spleen at 50 mg/kg, po qd administered five days in a week starting 2 weeks post challenge measured after 6 weeks relative to DMSO-treated control; format: functional; method in brief: as §1
[12] = system: Mycobacterium tuberculosis; assay: Antimycobacterial activity against Mycobacterium tuberculosis H37Rv ATCC 27294 infected in Balb/c mouse assessed as reduction in bacterial load in spleen at 50 mg/kg, po qd administered five days in a week starting 2 weeks post challenge measured after 3 weeks relative to DMSO-treated control; format: functional; method in brief: as §1
[13] = system: Mycobacterium tuberculosis; assay: Antimycobacterial activity against Mycobacterium tuberculosis H37Rv ATCC 27294 infected in Balb/c mouse assessed as reduction in bacterial load in spleen at 25 mg/kg, po qd administered five days in a week starting 2 weeks post challenge measured after 10 weeks relative to untreated control; format: functional; method in brief: as §1
[14] = system: Mycobacterium tuberculosis; assay: Antimycobacterial activity against Mycobacterium tuberculosis H37Rv ATCC 27294 infected in Balb/c mouse assessed as reduction in bacterial load in spleen at 100 mg/kg, po qd administered five days in a week starting 2 weeks post challenge measured after 3 weeks relative to DMSO-treated control; format: functional; method in brief: as §1
[15] = system: Mycobacterium tuberculosis; assay: Antimycobacterial activity against Mycobacterium tuberculosis H37Rv ATCC 27294 infected in Balb/c mouse assessed as reduction in bacterial load in lung at 50 mg/kg, po qd administered five days in a week starting 2 weeks post challenge measured after 3 to 10 weeks relative to untreated control; format: functional, organism-based; set-up: dose 50 mg/kg; method in brief: as §1
[16] = system: Mycobacterium tuberculosis; assay: Antimycobacterial activity against Mycobacterium tuberculosis H37Rv ATCC 27294 infected in Balb/c mouse assessed as reduction in bacterial load in spleen at 100 mg/kg, po qd administered five days in a week starting 2 weeks post challenge measured after 10 weeks relative to DMSO-treated control; format: functional
[17] = system: Mycobacterium tuberculosis; assay: Antimycobacterial activity against Mycobacterium tuberculosis H37Rv ATCC 27294 infected in Balb/c mouse assessed as reduction in bacterial load in spleen at 100 mg/kg, po qd administered five days in a week starting 2 weeks post challenge measured after 6 weeks relative to untreated control; format: functional; method in brief: as §1
[18] = system: Mycobacterium tuberculosis; assay: Antimycobacterial activity against Mycobacterium tuberculosis H37Rv ATCC 27294 infected in Balb/c mouse assessed as reduction in bacterial load in lung at 100 mg/kg, po qd administered five days in a week starting 2 weeks post challenge measured after 3 weeks relative to untreated control; format: functional; method in brief: as §1
[19] = system: Mycobacterium tuberculosis; assay: Antimycobacterial activity against Mycobacterium tuberculosis H37Rv ATCC 27294 infected in Balb/c mouse assessed as reduction in bacterial load in spleen at 100 mg/kg, po qd administered five days in a week starting 2 weeks post challenge measured after 3 weeks relative to untreated control; format: functional; method in brief: as §1
[20] = system: Mycobacterium tuberculosis; assay: Antimycobacterial activity against Mycobacterium tuberculosis H37Rv ATCC 27294 infected in Balb/c mouse assessed as reduction in bacterial load in lung at 100 mg/kg, po qd administered five days in a week starting 2 weeks post challenge measured after 6 weeks relative to untreated control; format: functional; method in brief: as §1
[21] = system: Mycobacterium tuberculosis; assay: Antimycobacterial activity against Mycobacterium tuberculosis H37Rv ATCC 27294 infected in Balb/c mouse assessed as reduction in bacterial load in spleen at 100 mg/kg, po qd administered five days in a week starting 2 weeks post challenge measured after 10 weeks relative to untreated control; format: functional; method in brief: as §1
[22] = system: Mycobacterium tuberculosis; assay: Antimycobacterial activity against Mycobacterium tuberculosis H37Rv ATCC 27294 infected in Balb/c mouse assessed as reduction in bacterial load in lung at 100 mg/kg, po qd administered five days in a week starting 2 weeks post challenge measured after 10 weeks relative to untreated control; format: functional; method in brief: as §1

| SMILES | MIC99 [1] | Activity [2] | further results |
| --- | --- | --- | --- |
| CCCn1cc(COc2ccc(/C=N/NC(=O)c3ccncc3)cc2)nn1 | 0.78 µM (≈ 0.284 µg/mL) | > 50 µM | – |
| CCC(=O)OCc1cn(CCCOc2ccc(/C=N/NC(=O)c3ccncc3)cc2)nn1 | 0.78 µM (≈ 0.34 µg/mL) | > 50 µM | – |
| O=C(N/N=C/c1ccc(OCCn2cc(COc3ccc(Cl)cc3)nn2)cc1)c1ccncc1 | 0.195 µM (≈ 0.093 µg/mL) | > 50 µM | log10cfu [3]: 0.82; Ratio [4]: 2; log10cfu [5]: 0.91; log10cfu [6]: 0.02; log10cfu [7]: 2.58; Activity [8]: inactive; Activity [9]: inactive; log10cfu [10]: 3.31; log10cfu [11]: 2.15; log10cfu [12]: 1.08; log10cfu [13]: 1.5; log10cfu [14]: 1.46; Activity [15]: inactive; log10cfu [16]: 2.58 |
| O=C(N/N=C/c1ccc(OCCCn2cc(CO)nn2)cc1)c1ccncc1 | 0.78 µM (≈ 0.297 µg/mL) | > 50 µM | – |
| CCCCc1cn(CCCOc2ccc(/C=N/NC(=O)c3ccncc3)cc2)nn1 | 0.39 µM (≈ 0.159 µg/mL) | > 50 µM | – |
| Cc1ccc(OCc2cn(CCOc3ccc(/C=N/NC(=O)c4ccncc4)cc3)nn2)cc1 | 0.39 µM (≈ 0.178 µg/mL) | > 50 µM | – |
| O=C(N/N=C/c1ccc(OCCn2cc(C3(O)CCCCC3)nn2)cc1)c1ccncc1 | 0.39 µM (≈ 0.169 µg/mL) | > 50 µM | – |
| O=C(N/N=C/c1ccc(OCCCn2cc(C3(O)CCCCC3)nn2)cc1)c1ccncc1 | 0.78 µM (≈ 0.35 µg/mL) | > 50 µM | – |
| CCC(=O)OCc1cn(CCOc2ccc(/C=N/NC(=O)c3ccncc3)cc2)nn1 | 0.78 µM (≈ 0.33 µg/mL) | > 50 µM | – |
| O=C(N/N=C/c1ccc(OCCCn2cc(COc3ccc(Cl)cc3)nn2)cc1)c1ccncc1 | 0.78 µM (≈ 0.383 µg/mL) | > 50 µM | – |
| CO[C@H]1/C=C/O[C@@]2(C)Oc3c(C)c(O)c4c(O)c(c(/C=N/N5CCN(C)CC5)c(O)c4c3C2=O)NC(=O)/C(C)=C\C=C\[C@H](C)[C@H](O)[C@@H](C)[C@@H](O)[C@@H](C)[C@H](OC(C)=O)[C@@H]1C [RIFAMPIN] | – | – | log10cfu [3]: 2.8; log10cfu [5]: 6.14; log10cfu [6]: 1.93; log10cfu [7]: 3.31; log10cfu [14]: 1.76 |
| O=C(N/N=C/c1ccc(OCCn2cc(COc3ccccc3)nn2)cc1)c1ccncc1 | 0.39 µM (≈ 0.173 µg/mL) | > 50 µM | – |
| O=C(N/N=C/c1ccc(OCc2cn(Cc3ccccc3)nn2)cc1)c1ccncc1 | 0.78 µM (≈ 0.322 µg/mL) | > 50 µM | – |
| NNC(=O)c1ccncc1 [ISONIAZID] | 0.39 µM (≈ 0.0535 µg/mL) | – | log10cfu [17]: 3.68; log10cfu [18]: 1.22; log10cfu [19]: 2.66; log10cfu [20]: 2.59; log10cfu [21]: 4; log10cfu [22]: 3.38 |
| CCCCCn1cc(COc2ccc(/C=N/NC(=O)c3ccncc3)cc2)nn1 | 0.39 µM (≈ 0.153 µg/mL) | > 50 µM | – |
| O=C(N/N=C/c1ccc(OCCn2cc(CO)nn2)cc1)c1ccncc1 | 0.78 µM (≈ 0.286 µg/mL) | > 50 µM | – |
| O=C(N/N=C/c1ccc(OCCCn2cc(COc3ccccc3)nn2)cc1)c1ccncc1 | 0.39 µM (≈ 0.178 µg/mL) | > 50 µM | – |
| CCCCn1cc(COc2ccc(/C=N/NC(=O)c3ccncc3)cc2)nn1 | 0.39 µM (≈ 0.148 µg/mL) | > 50 µM | – |
| O=C(N/N=C/c1ccc(OCCn2cc(-c3ccccn3)nn2)cc1)c1ccncc1 | 0.39 µM (≈ 0.161 µg/mL) | > 50 µM | – |
| Cc1ccc(OCc2cn(CCCOc3ccc(/C=N/NC(=O)c4ccncc4)cc3)nn2)cc1 | 0.78 µM (≈ 0.367 µg/mL) | > 50 µM | – |
| CCCCc1cn(CCOc2ccc(/C=N/NC(=O)c3ccncc3)cc2)nn1 | 0.78 µM (≈ 0.306 µg/mL) | > 50 µM | – |
| O=C(N/N=C/c1ccc(OCCn2cc(-c3ccccc3)nn2)cc1)c1ccncc1 | 0.39 µM (≈ 0.161 µg/mL) | > 50 µM | – |
| CC(C)n1cc(COc2ccc(/C=N/NC(=O)c3ccncc3)cc2)nn1 | 0.78 µM (≈ 0.284 µg/mL) | > 50 µM | – |
| CCCc1cn(CCCOc2ccc(/C=N/NC(=O)c3ccncc3)cc2)nn1 | 0.78 µM (≈ 0.306 µg/mL) | > 50 µM | – |
